From ChEMBL document CHEMBL1139975, “Cyclic benzamidines as orally efficacious NR2B-selective NMDA receptor antagonists” (Bioorg Med Chem Lett, 2007) come the findings set out here.

For data set [1], the target named is T1, Glutamate receptor ionotropic, NMDA 2B (Homo sapiens, UniProt Q05586+Q13224). Briefly: Antagonist activity at NMDA NR2B receptor assessed as calcium flux. It counts as functional. For orientation: Calcium assays in cells follow changes in intracellular calcium, usually with a dye or a luminescent sensor.
Data set [2] can be described thus: Clearance in rat at 2 mg/kg, iv and 10 mg/kg, po. It counts as ADME, organism-based. The following applies: in vivo. The procedure, abridged: (§1)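 Rats were dosed 2 mg/kg iv and 10 mg/kg po in separate arms. Plasma Cmax, plasma half-life, clearance and oral bioavailability were derived from these two dosings.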
A further data set concerns Rattus norvegicus. Briefly: Reduction in hyperalgesic response in po dosed carrageenan-induced hyperalgesia rat model. It counts as functional. The procedure, abridged:
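Carrageenan was used to induce hyperalgesia in rats, and test compound was given orally. Behavioral responses to noxious stimuli were scored, and the hyperalgesic response was expressed as % reduction versus control. ED50 was derived from oral dosing.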

Data set [3] in a line: Half life in rat at 2 mg/kg, iv and 10 mg/kg, po. The following applies: in vivo. It is filed as ADME, organism-based. Put shortly: as §1
Data set [4] in a line: Oral bioavailability in rat at 10 mg/kg. It is filed as ADME, organism-based. The following applies: in vivo. The procedure, abridged:
as §1

A short description of data set [5]: Cmax in rat at 2 mg/kg, iv and 10 mg/kg, po. It is filed as ADME, organism-based. The following applies: in vivo. Put shortly:
as §1

For data set [6], the target named is T1, Glutamate receptor ionotropic, NMDA 2B. Briefly: Binding affinity to NMDA NR2B receptor.

T1 sequence (Q13224 whole entry, one chain of several): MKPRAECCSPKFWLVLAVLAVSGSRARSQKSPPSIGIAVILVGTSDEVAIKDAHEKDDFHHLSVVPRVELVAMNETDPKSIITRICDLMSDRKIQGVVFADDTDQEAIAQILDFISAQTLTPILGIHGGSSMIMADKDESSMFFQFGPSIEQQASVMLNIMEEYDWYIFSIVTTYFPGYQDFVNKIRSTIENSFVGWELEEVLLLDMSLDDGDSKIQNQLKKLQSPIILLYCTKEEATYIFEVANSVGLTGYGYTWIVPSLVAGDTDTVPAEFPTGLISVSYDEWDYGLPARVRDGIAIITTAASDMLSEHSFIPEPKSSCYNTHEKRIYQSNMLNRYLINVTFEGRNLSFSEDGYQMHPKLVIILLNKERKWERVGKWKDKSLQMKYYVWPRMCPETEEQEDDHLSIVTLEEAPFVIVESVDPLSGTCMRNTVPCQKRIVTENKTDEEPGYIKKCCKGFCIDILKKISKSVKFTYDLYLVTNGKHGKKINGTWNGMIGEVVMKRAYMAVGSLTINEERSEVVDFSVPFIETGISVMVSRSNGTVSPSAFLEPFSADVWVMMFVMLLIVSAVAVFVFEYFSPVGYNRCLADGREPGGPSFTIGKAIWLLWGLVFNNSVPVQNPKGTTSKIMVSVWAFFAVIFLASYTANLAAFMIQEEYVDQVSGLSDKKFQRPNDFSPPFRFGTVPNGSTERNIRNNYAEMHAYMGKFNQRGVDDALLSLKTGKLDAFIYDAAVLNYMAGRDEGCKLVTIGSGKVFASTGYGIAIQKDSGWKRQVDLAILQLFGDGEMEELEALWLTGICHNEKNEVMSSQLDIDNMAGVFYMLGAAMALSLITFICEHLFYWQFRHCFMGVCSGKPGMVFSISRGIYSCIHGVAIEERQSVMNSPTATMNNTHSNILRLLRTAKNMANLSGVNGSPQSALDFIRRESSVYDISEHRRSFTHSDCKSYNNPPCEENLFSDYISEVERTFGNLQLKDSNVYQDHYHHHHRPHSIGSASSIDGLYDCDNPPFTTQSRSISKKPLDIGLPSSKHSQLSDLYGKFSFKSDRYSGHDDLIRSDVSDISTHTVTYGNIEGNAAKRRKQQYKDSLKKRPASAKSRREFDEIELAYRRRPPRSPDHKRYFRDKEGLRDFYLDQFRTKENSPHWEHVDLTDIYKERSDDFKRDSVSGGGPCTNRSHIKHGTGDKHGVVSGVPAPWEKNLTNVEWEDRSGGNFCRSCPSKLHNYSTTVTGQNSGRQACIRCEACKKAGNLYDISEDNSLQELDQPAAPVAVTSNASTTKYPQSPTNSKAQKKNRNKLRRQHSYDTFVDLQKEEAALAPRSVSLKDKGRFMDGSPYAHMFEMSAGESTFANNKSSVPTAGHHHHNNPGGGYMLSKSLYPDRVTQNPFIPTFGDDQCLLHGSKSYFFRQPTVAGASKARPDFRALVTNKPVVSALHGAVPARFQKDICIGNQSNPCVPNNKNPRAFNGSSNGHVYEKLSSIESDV

For `COc1ccccc1CN1Cc2cc(OC(F)(F)F)ccc2C1=N`, the IC50 in data set [1] was 5.9 nM. This compound showed a clearance in data set [2] of 66 mL/min/kg. Besides, the ED50 in the data set on Rattus norvegicus came to 20 mg/kg. Besides, the half-life in data set [3] was 2 h. Also, in data set [4], the bioavailability came to 5%. Further, the concentration in data set [5] peaked (Cmax) at 215 nM. In data set [6], this compound showed a Ki of 3.6 nM.

As for `Cc1cc(C)cc(CN2Cc3cc(OC(F)(F)F)ccc3C2=N)c1`, in data set [1], the IC50 amounted to 39 nM. For the same compound, the Ki in data set [6] came out at 2 nM.

For `N=C1c2ccc(OC(F)(F)F)cc2CN1Cc1cccc2ccoc12`, in data set [1], the IC50 amounted to 12 nM. The Ki in data set [6] stood at 2.2 nM.

Compound `OC1CN=C(c2ccc(OC(F)(F)F)cc2)NC1c1ccccc1` (configuration not stated) displayed a Ki in data set [6] of 7350 nM.

In the case of `COc1ccccc1C1CN=C(c2ccc(OC(F)(F)F)c(Cl)c2)N1` (configuration not stated), the IC50 in data set [1] was found to be 108 nM. Also, in data set [6], the Ki was found to be 75 nM.

`FC(F)(F)Oc1ccc(C2=NC(c3cccc(Cl)c3)CN2)cc1Cl` (configuration not stated): the IC50 in data set [1] was found to be 266 nM. The Ki in data set [6] amounted to 66 nM.

Take `N=C1c2ccc(OC(F)(F)F)cc2CN1Cc1cccc(Cl)c1`: the IC50 in data set [1] was 49 nM. The compound further showed a Ki in data set [6] of 8 nM.

In data set [6], `FC(F)(F)Oc1ccc(C2=NCCCC(c3ccccc3)N2)cc1` (configuration not stated) had a Ki of 4200 nM.

Regarding `FC(F)(F)Oc1ccc(C2=NC(c3cc(Cl)cc(Cl)c3)CN2)cc1Cl` (configuration not stated), the IC50 in data set [1] worked out at 3670 nM. In addition, the Ki in data set [6] stood at 223 nM.

Take `FC(F)(F)Oc1ccc(C2=NCC(c3ccccc3C(F)(F)F)N2)cc1Cl` (configuration not stated): the half-maximal inhibitory concentration (IC50) in data set [1] amounted to 1270 nM. The affinity in data set [6] corresponds to a Ki of 353 nM.

In the case of `FC(F)(F)Oc1ccc(C2=NCC(c3ccccc3OC(F)(F)F)N2)cc1Cl` (configuration not stated), in data set [1], the IC50 came to 3480 nM. This compound also returned a Ki in data set [6] of 505 nM.

On to `FC(F)(F)Oc1ccc(C2=NC(c3cccc(Cl)c3)CN2)cc1` (configuration not stated), for which the IC50 in data set [1] stood at 1980 nM. For the same compound, the affinity in data set [6] corresponds to a Ki of 296 nM.

In general, IC50 refers to the point on the concentration scale where inhibition reaches its midpoint. One may read the ED50 as the midpoint of the dose-response relation. As usually defined, the half-life is how long it takes for the measured level to halve. High values mean slow loss, low ones fast loss. As usually defined, the bioavailability is dose-corrected exposure relative to a reference, in per cent. Low readings indicate poor availability, high ones good availability. As usually defined, the Cmax is the maximum level reached in the sampled fluid or tissue. A word on the Ki: it is a measure of affinity in units of concentration, obtained from inhibition or displacement. A low value points to a stronger hold on the target.
